Data from ChEMBL document CHEMBL5724801, “EUbOPEN Chemogenomics Library - Multiplex” (2024).
Where “and” joins values, the source holds several entries; their conditions need not be identical. Equal values may be shown once.

Test system: U2OS
Assay: Multiplex assay against U2OS
Format: toxicity, cell-based
Settings: human
How it was run: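 With compound added, live cells were imaged on a CQ1 microscope at 37°C and 5% CO2; staining with Hoechst33342, BioTracker Green Microtubule Cytoskeleton Dye, MitoTracker Red and Annexin V Alexa Fluor 680 had been done at seeding. The CellPathfinder machine-learning gating scheme split cells into Hoechst high-intensity objects or normal cells, normal cells into healthy, pyknosed or fragmented nuclei, and pyknosed cells into mitotic or apoptotic. The tubulin, mitochondrial-mass and membrane-permeability phenotypes are per cents of healthy-nucleus cells.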

[1] = 12 h, 1 µM, compound concentration 1 uM
[2] = 12 h, 10 µM, compound concentration 10 uM
[3] = 24 h, 1 µM, compound concentration 1 uM
[4] = 24 h, 10 µM, compound concentration 10 uM
[5] = 48 h, 1 µM, compound concentration 1 uM
[6] = 48 h, 10 µM, compound concentration 10 uM

## C[C@H]1[C@H]2CC[C@H]3[C@@H]4CC=C5C[C@@H](N(C)C)CC[C@]5(C)[C@H]4CC[C@]23CN1C [CONESSINE]
[1]
  Population Apoptotic (%): 80% and 58%
  Population Fragmented Nuclei (%): 23% and 16%
  Population Healthy Nuclei (%): 70% and 73%
  Population Hoechst High Intensity Objects (%): 2% and 1%
  Population Membrane Permeable-Phenotype (%): 5%
  Population Mitochondria Different-Phenotype (%): 1% and 2%
  Population Mitotic Cells (%): 20% and 41%
  Population Normal (%): 97% and 98%
  Population Pyknosed Nuclei (%): 6% and 9%
  Population Tubulin-Different-Phenotype (%): 2% and 3%
  Total Cell Count: 248 and 124
[2]
  Population Apoptotic (%): 55% and 100%
  Population Fragmented Nuclei (%): 19% and 17%
  Population Healthy Nuclei (%): 71% and 68%
  Population Hoechst High Intensity Objects (%): 2% and 0%
  Population Membrane Permeable-Phenotype (%): 5% and 8%
  Population Mitochondria Different-Phenotype (%): 0% and 5%
  Population Normal (%): 97% and 99%
  Population Pyknosed Nuclei (%): 8% and 13%
  Population Tubulin-Different-Phenotype (%): 1% and 6%
  Total Cell Count: 237 and 107
[3]
  Population Apoptotic (%): 90% and 100%
  Population Fragmented Nuclei (%): 18% and 11%
  Population Healthy Nuclei (%): 74% and 81%
  Population Hoechst High Intensity Objects (%): 2% and 1%
  Population Membrane Permeable-Phenotype (%): 6% and 8%
  Population Mitochondria Different-Phenotype (%): 1% and 5%
  Population Mitotic Cells (%): 9% and 0%
  Population Normal (%): 97% and 98%
  Population Pyknosed Nuclei (%): 7%
  Population Tubulin-Different-Phenotype (%): 3% and 7%
  Total Cell Count: 307 and 153
[4]
  Population Apoptotic (%): 65% and 100%
  Population Fragmented Nuclei (%): 20% and 19%
  Population Healthy Nuclei (%): 71%
  Population Hoechst High Intensity Objects (%): 2% and 4%
  Population Membrane Permeable-Phenotype (%): 2% and 10%
  Population Mitochondria Different-Phenotype (%): 0% and 4%
  Population Normal (%): 97% and 95%
  Population Pyknosed Nuclei (%): 7% and 8%
  Population Tubulin-Different-Phenotype (%): 1% and 9%
  Total Cell Count: 265 and 134
[5]
  Population Apoptotic (%): 83% and 86%
  Population Fragmented Nuclei (%): 16%
  Population Healthy Nuclei (%): 79% and 73%
  Population Hoechst High Intensity Objects (%): 2%
  Population Membrane Permeable-Phenotype (%): 4%
  Population Mitochondria Different-Phenotype (%): 2% and 0%
  Population Mitotic Cells (%): 16% and 13%
  Population Normal (%): 97%
  Population Pyknosed Nuclei (%): 4% and 9%
  Population Tubulin-Different-Phenotype (%): 1% and 2%
  Total Cell Count: 430 and 227
[6]
  Population Apoptotic (%): 89% and 85%
  Population Fragmented Nuclei (%): 19% and 15%
  Population Healthy Nuclei (%): 73% and 72%
  Population Hoechst High Intensity Objects (%): 1% and 6%
  Population Membrane Permeable-Phenotype (%): 4% and 9%
  Population Mitochondria Different-Phenotype (%): 2% and 5%
  Population Mitotic Cells (%): 10% and 15%
  Population Normal (%): 98% and 93%
  Population Pyknosed Nuclei (%): 7% and 12%
  Population Tubulin-Different-Phenotype (%): 3% and 6%
  Total Cell Count: 370 and 175

## Clc1ccccc1C(c1ccccc1)(c1ccccc1)n1cccn1
[1]
  Population Apoptotic (%): 52.94% and 50%
  Population Fragmented Nuclei (%): 0.85% and 6.19%
  Population Healthy Nuclei (%): 94.3% and 76.11%
  Population Hoechst High Intensity Objects (%): 0%
  Population Membrane Permeable-Phenotype (%): 0.91% and 5.81%
  Population Mitochondria Different-Phenotype (%): 0.6% and 8.14%
  Population Mitotic Cells (%): 47.06% and 50%
  Population Normal (%): 100%
  Population Tubulin-Different-Phenotype (%): 1.51% and 2.33%
[2]
  Population Apoptotic (%): 36% and 44%
  Population Fragmented Nuclei (%): 1.64% and 4.81%
  Population Healthy Nuclei (%): 84.7% and 71.15%
  Population Hoechst High Intensity Objects (%): 0%
  Population Membrane Permeable-Phenotype (%): 2.58% and 8.11%
  Population Mitotic Cells (%): 64% and 56%
  Population Normal (%): 100%
  Population Pyknosed Nuclei (%): 13.66% and 24.04%
  Population Tubulin-Different-Phenotype (%): 4.19% and 5.41%
[3]
  Population Apoptotic (%): 37.5% and 52.38%
  Population Fragmented Nuclei (%): 0.42% and 4.86%
  Population Healthy Nuclei (%): 89.47% and 80.56%
  Population Hoechst High Intensity Objects (%): 0%
  Population Membrane Permeable-Phenotype (%): 0.71% and 2.59%
  Population Mitochondria Different-Phenotype (%): 0% and 6.9%
  Population Mitotic Cells (%): 62.5% and 47.62%
  Population Normal (%): 100%
  Population Pyknosed Nuclei (%): 10.11% and 14.58%
  Population Tubulin-Different-Phenotype (%): 0.71% and 0%
[4]
  Population Apoptotic (%): 45.33% and 34.38%
  Population Fragmented Nuclei (%): 1.25% and 0.79%
  Population Healthy Nuclei (%): 83.12% and 73.81%
  Population Hoechst High Intensity Objects (%): 0%
  Population Membrane Permeable-Phenotype (%): 0.75% and 4.3%
  Population Mitotic Cells (%): 54.67% and 65.62%
  Population Normal (%): 100%
  Population Pyknosed Nuclei (%): 15.62% and 25.4%
  Population Tubulin-Different-Phenotype (%): 2.51% and 2.15%
[5]
  Population Apoptotic (%): 43.33% and 70%
  Population Fragmented Nuclei (%): 3.58% and 1.82%
  Population Healthy Nuclei (%): 89.7% and 89.09%
  Population Hoechst High Intensity Objects (%): 0%
  Population Membrane Permeable-Phenotype (%): 0.75% and 3.57%
  Population Mitochondria Different-Phenotype (%): 0.12% and 4.08%
  Population Mitotic Cells (%): 56.67% and 30%
  Population Normal (%): 100%
  Population Pyknosed Nuclei (%): 6.72% and 9.09%
  Population Tubulin-Different-Phenotype (%): 1.25% and 2.04%
[6]
  Population Apoptotic (%): 51.65% and 41.67%
  Population Fragmented Nuclei (%): 2.12% and 0.6%
  Population Healthy Nuclei (%): 85.85% and 77.71%
  Population Hoechst High Intensity Objects (%): 0%
  Population Membrane Permeable-Phenotype (%): 1.54% and 5.43%
  Population Mitochondria Different-Phenotype (%): 1.08% and 10.08%
  Population Mitotic Cells (%): 48.35% and 58.33%
  Population Normal (%): 100%
  Population Pyknosed Nuclei (%): 12.04% and 21.69%
  Population Tubulin-Different-Phenotype (%): 3.08% and 5.43%

## O=C(Nc1cc(C(F)(F)F)cc(C(F)(F)F)c1)c1cc(Cl)ccc1O [IMD-0354]
[1]
  Population Apoptotic (%): 56.25% and 45.83%
  Population Fragmented Nuclei (%): 0.73% and 2.45%
  Population Healthy Nuclei (%): 91.46% and 82.82%
  Population Hoechst High Intensity Objects (%): 0.24% and 0.61%
  Population Membrane Permeable-Phenotype (%): 0.27% and 2.22%
  Population Mitochondria Different-Phenotype (%): 0% and 7.41%
  Population Mitotic Cells (%): 43.75% and 54.17%
  Population Normal (%): 99.76% and 99.39%
  Population Pyknosed Nuclei (%): 7.8% and 14.72%
  Population Tubulin-Different-Phenotype (%): 0.27% and 0.74%
  Total Cell Count: 411 and 164
[2]
  Population Apoptotic (%): 45.45% and 65%
  Population Fragmented Nuclei (%): 2.48% and 9.2%
  Population Healthy Nuclei (%): 87.61% and 79.31%
  Population Hoechst High Intensity Objects (%): 0%
  Population Membrane Permeable-Phenotype (%): 0% and 0.72%
  Population Mitochondria Different-Phenotype (%): 0% and 2.9%
  Population Mitotic Cells (%): 54.55% and 35%
  Population Normal (%): 100%
  Population Pyknosed Nuclei (%): 9.91% and 11.49%
  Population Tubulin-Different-Phenotype (%): 0.26% and 0%
  Total Cell Count: 444 and 174
[3]
  Population Apoptotic (%): 40.91% and 57.69%
  Population Fragmented Nuclei (%): 1.32% and 3.81%
  Population Healthy Nuclei (%): 90.38% and 83.81%
  Population Hoechst High Intensity Objects (%): 0%
  Population Membrane Permeable-Phenotype (%): 0.21% and 1.7%
  Population Mitochondria Different-Phenotype (%): 0% and 8.52%
  Population Mitotic Cells (%): 59.09% and 42.31%
  Population Normal (%): 100%
  Population Pyknosed Nuclei (%): 8.3% and 12.38%
  Population Tubulin-Different-Phenotype (%): 0.42% and 0.57%
  Total Cell Count: 530 and 210
[4]
  Population Apoptotic (%): 60.24% and 73.33%
  Population Fragmented Nuclei (%): 1.8% and 8.77%
  Population Healthy Nuclei (%): 79.5% and 73.68%
  Population Hoechst High Intensity Objects (%): 0%
  Population Membrane Permeable-Phenotype (%): 2.55% and 1.59%
  Population Mitochondria Different-Phenotype (%): 0% and 0.79%
  Population Mitotic Cells (%): 39.76% and 26.67%
  Population Normal (%): 100%
  Population Pyknosed Nuclei (%): 18.69% and 17.54%
  Population Tubulin-Different-Phenotype (%): 3.4% and 0%
  Total Cell Count: 444 and 171
[5]
  Population Apoptotic (%): 46.15% and 44.44%
  Population Fragmented Nuclei (%): 2.37% and 2.99%
  Population Healthy Nuclei (%): 91.15% and 83.53%
  Population Hoechst High Intensity Objects (%): 0%
  Population Membrane Permeable-Phenotype (%): 0.68% and 0.36%
  Population Mitochondria Different-Phenotype (%): 0.14% and 3.58%
  Population Mitotic Cells (%): 53.85% and 55.56%
  Population Normal (%): 100%
  Population Pyknosed Nuclei (%): 6.48% and 13.47%
  Population Tubulin-Different-Phenotype (%): 1.23% and 0.36%
  Total Cell Count: 802 and 334
[6]
  Population Apoptotic (%): 62.57% and 80.82%
  Population Healthy Nuclei (%): 51.4% and 35.44%
  Population Hoechst High Intensity Objects (%): 0% and 0.63%
  Population Membrane Permeable-Phenotype (%): 13.86% and 7.14%
  Population Mitochondria Different-Phenotype (%): 1.49% and 1.79%
  Population Mitotic Cells (%): 37.43% and 19.18%
  Population Normal (%): 100% and 99.37%
  Population Pyknosed Nuclei (%): 45.55% and 46.2%
  Population Tubulin-Different-Phenotype (%): 11.39% and 8.93%
  Total Cell Count: 393 and 159
